The target of data set [1] is T1, C-C chemokine receptor type 5 (Homo sapiens, UniProt P51681). Nature of the data set: Rises in intracellular [Ca2+] levels by using [Ca2+] sensitive Fluo4 dye in C-C chemokine receptor type 5-transfected CHO cells. The data set is classed as functional, cell-based. A digest of the protocol: (§1)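 CCR5-transfected CHO cells were loaded with 4 µM Fluo4 for 1 h at 37 °C (HBSS, 20 mM HEPES pH 7.4, 0.1% BSA, 2.5 mM probenecid), then washed. Compound preincubated 2 h at room temperature. Baseline read 20 s on FLIPR, then MIP-1α added (final 10 nM) and recorded 3 min. IC50 from concentration-dependent reduction of Fmax−Fmin.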
T1 sequence (P51681 whole entry): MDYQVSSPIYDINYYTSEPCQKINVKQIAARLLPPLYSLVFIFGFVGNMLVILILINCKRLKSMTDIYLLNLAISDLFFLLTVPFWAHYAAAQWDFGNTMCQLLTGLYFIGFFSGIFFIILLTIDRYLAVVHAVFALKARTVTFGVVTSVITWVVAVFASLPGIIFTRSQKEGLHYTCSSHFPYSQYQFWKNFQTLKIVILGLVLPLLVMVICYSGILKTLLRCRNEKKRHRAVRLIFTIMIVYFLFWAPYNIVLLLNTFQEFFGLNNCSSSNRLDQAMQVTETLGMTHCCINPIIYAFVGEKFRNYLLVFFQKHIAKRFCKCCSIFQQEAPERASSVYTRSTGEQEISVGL

The target of data set [2] is T1, C-C chemokine receptor type 5. Nature of the data set: Antagonistic activity against human C-C chemokine receptor type 5. The data set is classed as functional. A digest of the protocol:
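SPA radioligand binding using membranes from CHO cells transfected with human or cynomolgus CCR5. Buffer was 50 mM HEPES, 6 mM CaCl2, 12 mM MgCl2, 100 mM NaCl and 0.5% BSA. Incubated 2 h shaking at room temperature. Nonspecific binding defined with 100 nM unlabeled MIP-1α. IC50 reported.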

Data set [3] is described as follows: Oral bioavailability in rat. The note with it: in vivo. The data set is classed as ADME, organism-based.
Data set [4] is described as follows: Mean residence time in monkeys. The data set is classed as ADME, organism-based. The note with it: simiiformes, in vivo.
Data set [5] relates to Rattus norvegicus. Nature of the data set: AUC in rats at a dose of […] mg/kg. It counts as ADME, organism-based, Plasma. The note with it: in vivo, 1 mg/kg.
Data set [6] can be described thus: (§2) Compound was evaluated for rises in intracellular [Ca2+] levels pre-incubation at 2.5 min in [Ca2+] Mobilization Assay. It counts as functional, cell-based. Summed up:
(§3)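 Fluo4-loaded CCR5-transfected CHO cells on FLIPR. Baseline read 20 s, then compound added and monitored 2.5 min, then MIP-1α agonist (final 10 nM) added and fluorescence recorded 3 min. IC50 from inhibition of the MIP-1α-induced fluorescence rise.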

Data set [7] is described as follows: Mean residence time was determined. It counts as ADME, organism-based. The note with it: in vivo.
Data set [8] in a line: Cmax in monkeys at a dose of […] mg/kg. The data set is classed as ADME, organism-based. The note with it: simiiformes, in vivo, 1 mg/kg.
Data set [9] can be described thus: Tmax in monkeys. The data set is classed as ADME. The note with it: simiiformes, in vivo.
Data set [10] in a line: Cmax in rats at a dose of […] mg/kg. It counts as ADME, organism-based. The note with it: rat, in vivo, 1 mg/kg.
Data set [11] can be described thus: Oral bioavailability. It counts as ADME, organism-based. The note with it: eutheria, in vivo.
Data set [12] is described as follows: AUC in monkeys at a dose of […] mg/kg. It counts as ADME, organism-based, Plasma. The note with it: simiiformes, in vivo, 1 mg/kg.
A short description of data set [13]: Compound was evaluated for rises in intracellular [Ca2+] levels pre-incubation at 2 hr in [Ca2+] Mobilization Assay. It counts as functional, cell-based. Summed up:
as §1

The nature of data set [14]: Compound was evaluated for rises in intracellular [Ca2+] levels by using [Ca2+] sensitive Fluo4 dye in CCR5-transfected CHO cells. The data set is classed as functional, cell-based. A digest of the protocol: as §1
The nature of data set [15]: Mean residence time in rat. The note with it: in vivo. The data set is classed as ADME, organism-based.
The nature of data set [16]: Tmax in rats. The data set is classed as ADME, organism-based. The note with it: rat, in vivo.
Data set [17] has as its target CCR5 (Macaca fascicularis). Nature of the data set: Antagonistic activity against cynomolgus monkey C-C chemokine receptor type 5.
The species entered for data set [18] is Homo sapiens. Described as §2. It counts as functional, organism-based. Summed up: as §3
Data set [19] in a line: Mean residence time in rats. The note with it: rat, in vivo. It counts as ADME, organism-based.

Consider 26 molecules from ChEMBL document CHEMBL1149140, “Orally bioavailable competitive CCR5 antagonists” (J Med Chem, 2004).

As to `Cc1cccc(C)c1C(=O)N1CCC(C)(N2CCC(Nc3cccc4ccn(C)c34)CC2)CC1`, the 50% inhibitory concentration (IC50) was found to be 2170 nM in data set [1] and 102 nM in data set [2].
Consider `Cc1cccc(C)c1C(=O)N1CCC(C)(N2CCC(N(Cc3ccccc3)c3ccccc3)CC2)CC1`, for which the bioavailability came to 85% in [3] and 4% in data set [11]. Also, the mean residence time (MRT) in data set [4] is 4.1 h; in [7] it was 8.9 h. Also, the AUG came out at 569 ng·h/mL in data set [5] and 33 ng·h/mL in data set [12]. The IC50 in [6] worked out at 200 nM. Further, the highest concentration (Cmax) in data set [8] was found to be 7 ng/mL; in [10], 90 ng/mL. Besides, the Tmax in data set [9] worked out at 0.5 h.
In data set [2], `CN(C)C(=O)c1ccccc1C(=O)N1CCC(C)(N2CCC(N(c3ccccc3)c3ccccc3)CC2)CC1` registered an IC50 above 100 nM.
In data set [2], `Cc1cccc(C)c1C(=O)N1CCC(C)(N2CCC(N(Cc3ccccc3)Cc3ccccc3)CC2)CC1` yielded an IC50 of 75 nM.
With `Cc1cc[n+]([O-])c(C)c1C(=O)N1CCC(C)(N2CCC(N(Cc3ccccc3C#N)c3ccccc3)CC2)CC1`, the values for the IC50 in data set [1] and in data set [2] were above 3000 nM and 80 nM, respectively.
Taken in the same sequence, the figures for `CC1(N2CCC(N(c3ccccc3)c3ccccc3)CC2)CCN(C(=O)C2CCCCC2)CC1` were 580 nM and 408 nM.
Consider `Cc1cc[n+]([O-])c(C)c1C(=O)N1CCC(C)(N2CCC(N(c3ccccc3)c3ccccc3)CC2)CC1`, for which the IC50 was 16 nM in [1], 3.3 nM in data set [2], 16 nM in [13] and 33 nM in [6].
As to `Cc1nc[n+]([O-])c(C)c1C(=O)N1CCC(C)(N2CCC(N(c3ccccc3)c3ccccc3)CC2)CC1`, the bioavailability worked out at 94% in data set [3] and 58% in data set [11]. Further, the MRT in data set [4] stood at 5.1 h; in data set [7], 6 h. In addition, the values for the AUG in data set [5] and in data set [12] were 1030 ng·h/mL and 1550 ng·h/mL, respectively. The Cmax in data set [8] and in [10] was 91 ng/mL each time.
Consider `Cc1cc[n+]([O-])c(C)c1C(=O)N1CCC(N2CCC(N(c3ccccc3)c3ccccc3)CC2)CC1`, for which the IC50 stood at 127 nM in data set [1] and 9 nM in [2].
The molecule `COc1cccc(OC)c1C(=O)N1CCC(C)(N2CCC(N(c3ccccc3)c3ccccc3)CC2)CC1` came in with an IC50 in data set [2] of 42 nM.
The molecule `Cc1ccnc(C)c1C(=O)N1CCC(C)(N2CCC(N(c3ccccc3)c3ccccc3)CC2)CC1` displayed a half-maximal inhibitory concentration (IC50) in [6] of 114 nM.
As for `Cc1cccc(C)c1C(=O)N1CCC(C)(N2CCC(Nc3ccc(C(F)(F)F)cc3)CC2)CC1`, the IC50 in [1] was 27.3 nM; in [2], 0.8 nM.
The corresponding values for `Cc1ccccc1C(=O)N1CCC(C)(N2CCC(N(c3ccccc3)c3ccccc3)CC2)CC1` are 67 nM and 7.8 nM.
In turn, `Cc1cccc(C)c1C(=O)N1CCC(C)(N2CCC(Nc3ccc(-c4ccccc4)cc3)CC2)CC1` yielded an IC50 in data set [2] of 460 nM.
Turning to `CC1(N2CCC(N(c3ccccc3)c3ccccc3)CC2)CCN(C(=O)c2cccc3ccccc23)CC1`, the bioavailability in data set [3] turned out to be 100%. Moreover, the IC50 came to 29.4 nM in data set [14], 29 nM in [13] and 610 nM in data set [6]. In addition, the AUG in data set [5] came out at 518 ng·h/mL. Besides, in data set [15], the MRT worked out at 14.4 h. Further, the peak level in data set [8] (Cmax) was 70 ng/mL.
Turning to `COc1cc(CN(c2ccccc2)C2CCN(C3(C)CCN(C(=O)c4c(C)cc[n+]([O-])c4C)CC3)CC2)cc(OC)c1OC`, the half-inhibitory concentration (IC50) in data set [2] is above 1000 nM.
Regarding `Cc1cccc(C)c1C(=O)N1CCC(C)(N2CCC(NCc3ccccc3)CC2)CC1`, the IC50 in [1] and in [2] was above 1000 nM in each case.
Consider `Cc1cccc(C)c1C(=O)N1CCC(C)(N2CCC(N(Cc3ccccc3)c3ccc(Br)cc3)CC2)CC1`, for which the IC50 in [1] came out at 15.6 nM; in data set [2], 2.3 nM; in data set [13] it was 28 nM; in [6], 1450 nM.
As for `Cc1cccc(C)c1C(=O)N1CCC(C)(N2CCC(Nc3ccc4ccn(C)c4c3)CC2)CC1`, the IC50 in [1] amounted to 1680 nM; in data set [2] it was 91 nM.
Turning to `Cc1cc(C)c(S(=O)(=O)N2CCC(C)(N3CCC(N(c4ccccc4)c4ccccc4)CC3)CC2)c(C)c1`, the IC50 in data set [2] was found to be 41 nM.
Turning to `CC1(N2CCC(N(c3ccccc3)c3ccccc3)CC2)CCN(C(=O)c2c[nH]c3ccccc23)CC1`, the figures for the IC50 in [1] and in [2] were 283 nM and 48 nM, respectively.
`Cc1nc(-c2ccncc2)nc(C)c1C(=O)N1CCC(C)(N2CCC(N(c3ccccc3)c3ccccc3)CC2)CC1`: the IC50 came to 30 nM in [1]; 2.8 nM in data set [2]; 24.6 nM in data set [13]; 125 nM in [6]; 7.9 nM in data set [17]. The molecule further returned an AUG in [5] of 513 ng·h/mL. In data set [7], this molecule gave an MRT of 5.8 h. Also, in [16], the Tmax is 0.5 h. The molecule further showed a Cmax in [10] of 73 ng/mL. The bioavailability in data set [11] amounted to 57%.
`Cc1nc(-c2ccccc2)nc(C)c1C(=O)N1CCC(C)(N2CCC(N(c3ccccc3)c3ccccc3)CC2)CC1`: the bioavailability in data set [3] came out at 86%; in data set [11], 0%. The peak level in data set [8] (Cmax) was 12 ng/mL. In data set [12], this molecule registered an AUG of 115 ng/mL/h.
`Cc1ncnc(C)c1C(=O)N1CCC(C)(N2CCC(N(c3ccccc3)c3ccccc3)CC2)CC1`: the IC50 in [18] is 28 nM; in data set [13], 8 nM.
Molecule `Cc1cccc(C)c1C(=O)N1CCC(C)(N2CCC(Nc3ccccc3)CC2)CC1` gave an IC50 in [2] of 100 nM.
For the molecule `Cc1cccc(C)c1C(=O)N1CCC(C)(N2CCC(N(c3ccccc3)c3ccccc3)CC2)CC1`, the bioavailability is 62% in data set [3] and 0% in data set [11]. In [5], this molecule showed an AUG of 664 ng·h/mL. Besides, in data set [6], the IC50 came to 250 nM. Besides, the MRT in data set [19] is 6.9 h. This molecule gave a Cmax in data set [8] of 81 ng/mL. For the same molecule, the Tmax in data set [16] came to 0.5 h.

The term IC50 denotes the concentration that inhibits the measured activity by half. Usually bioavailability stands for the share of a dose that reaches the circulation, judged against a reference dose that is usually intravenous. As a reminder, the MRT is a mean duration of stay, worked out from the concentration-time curve. The Cmax is the maximum level reached in the sampled fluid or tissue. In general, Tmax refers to the time from dosing to the highest level.
